Assay results published in ChEMBL document CHEMBL4396897, “Potent 5-Cyano-6-phenyl-pyrimidin-Based Derivatives Targeting DCN1-UBE2M Interaction” (J Med Chem, 2019).
Activity calls are given as the source filed them. The calls are words filed in the database; no cut-off is given here.

Tests used:
DCN1-like protein 2 = DCN1-like protein 2 (Homo sapiens, UniProt Q6PH85); test: Binding affinity to N-terminal GST tagged recombinant DCN2 (unknown origin) (62 to 259 residues) expressed in Escherichia coli BL21(DE3) assessed as reduction in DCN1-FAM-labelled N-terminal acetylated UBE2M (1 to 21 residues) protein-protein interaction after 30 mins by HTRF assay
Sequence of DCN1-like protein 2 (Q6PH85 whole entry, the tested form may be a part): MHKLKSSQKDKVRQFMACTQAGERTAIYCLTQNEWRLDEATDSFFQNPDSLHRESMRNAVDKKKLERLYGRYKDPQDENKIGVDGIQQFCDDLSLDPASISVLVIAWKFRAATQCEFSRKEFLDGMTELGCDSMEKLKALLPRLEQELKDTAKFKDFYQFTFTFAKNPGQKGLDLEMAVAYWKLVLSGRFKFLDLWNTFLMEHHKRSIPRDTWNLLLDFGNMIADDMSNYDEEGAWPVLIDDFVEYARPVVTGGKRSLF
Outline: (§1)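 HTRF competition: 5nM GST-tagged DCN (1-5) and 5nM AcUBE2M1-21-biotin peptide, with streptavidin-XL665 and anti-GST cryptate, in 100mM phosphate buffer pH 6.5 with 0.02% Tween-20. Cocktail pre-incubated 30min at room temperature, compound added, then 30min more. Excitation 320nm, emission 615/665nm. Ki from three independent repeats, mean ± SD.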

DCN1-like protein 3 = molecular target: T1, DCN1-like protein 3 (Homo sapiens, UniProt Q8IWE4); test: Binding affinity to N-terminal GST tagged recombinant DCN3 (unknown origin) (86 to 304 residues) expressed in Escherichia coli BL21(DE3) assessed as reduction in DCN1/FAM-labelled N-terminal acetylated UBE2M (1 to 21 residues) protein-protein interaction after 30 mins by HTRF assay; outline: as §1
T1 sequence (Q8IWE4 whole entry): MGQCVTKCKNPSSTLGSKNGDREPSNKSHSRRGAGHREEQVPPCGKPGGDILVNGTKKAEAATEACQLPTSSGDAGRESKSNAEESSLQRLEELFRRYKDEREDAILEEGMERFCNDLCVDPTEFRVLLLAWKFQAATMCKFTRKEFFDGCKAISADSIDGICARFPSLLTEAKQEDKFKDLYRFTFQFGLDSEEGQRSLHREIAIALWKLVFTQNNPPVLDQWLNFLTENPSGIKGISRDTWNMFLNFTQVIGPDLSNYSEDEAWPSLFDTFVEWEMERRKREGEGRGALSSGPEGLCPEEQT

DCN1-like protein 4 = molecular target: T2, DCN1-like protein 4 (Homo sapiens, UniProt Q92564); test: Binding affinity to N-terminal GST tagged recombinant DCN4 (unknown origin) (102 to 292 residues) expressed in Escherichia coli BL21(DE3) assessed as reduction in DCN1/FAM-labelled N-terminal acetylated UBE2M (1 to 21 residues) protein-protein interaction after 30 mins by HTRF assay; outline: as §1
T2 sequence (Q92564 whole entry): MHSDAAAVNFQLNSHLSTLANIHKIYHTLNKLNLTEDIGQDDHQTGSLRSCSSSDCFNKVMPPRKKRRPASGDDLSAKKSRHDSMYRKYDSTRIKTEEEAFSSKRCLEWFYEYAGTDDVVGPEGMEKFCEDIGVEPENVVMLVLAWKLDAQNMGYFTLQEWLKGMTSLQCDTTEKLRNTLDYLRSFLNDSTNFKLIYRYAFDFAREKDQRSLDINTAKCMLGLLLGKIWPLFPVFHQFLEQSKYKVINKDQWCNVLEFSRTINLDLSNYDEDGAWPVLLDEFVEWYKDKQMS

PC-9 [1] = test: Effect on NRF2 accumulation in human PC9 cells transfected with DCN1 siRNA3 by densitometric method; assay type: functional, cell-based
Outline: (§2)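 H1975 or PC9 cells seeded in 6-well plates for 16-24h, transfected with DCN1 siRNA#3 by lipofection, with or without compound, and collected three days later. Western blot for Cullin3, DCN1, NRF2, HO-1 and NQO1, with densitometry normalized to GAPDH. Three individual experiments, means ± SD.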

PC-9 [2] = test: Effect on NQO1 accumulation in human PC9 cells transfected with DCN1 siRNA3 by densitometric method; assay type: functional, cell-based; outline: as §2
MCF7 = test: Antiproliferative activity against human MCF7 after 72 hrs by MTT assay; assay type: functional, cell-based; conditions: MCF7, 72 h
Outline: (§3)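 MTT viability assay: cells seeded at 2~5×10^3 per well, exposed to serial dilutions of compound for 72h, then MTT (5 mg/mL in PBS) added for 4h at 37°C. Formazan dissolved in DMSO and read at 490nm. IC50 reported as mean ± SD of three independent experiments.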

TE-1 = test: Antiproliferative activity against human TE1 after 72 hrs by MTT assay; assay type: functional, cell-based; outline: as §3
KYSE-140 = test: Antiproliferative activity against human KYSE-140 after 72 hrs by MTT assay; assay type: functional, cell-based; outline: as §3
L02 = test: Antiproliferative activity against human L02 after 72 hrs by MTT assay; assay type: cell-based; conditions: l02, 72 h; outline: as §3
A549 [3] = test: Induction of apoptosis in human A549 cells assessed as necrotic cells at 2.5 uM after 48 hrs by Annexin V-FITC/propidium iodide staining based flow cytometry (reference value: 0.88%); assay type: functional
A549 [4] = test: Induction of apoptosis in human A549 cells assessed as early apoptotic cells at 5 uM after 48 hrs by Annexin V-FITC/propidium iodide staining based flow cytometry (reference value: 3.63%); assay type: functional
A549 [5] = test: Induction of apoptosis in human A549 cells assessed as late apoptotic cells at 5 uM after 48 hrs by Annexin V-FITC/propidium iodide staining based flow cytometry (reference value: 2.61%); assay type: functional
PC-9 [6] = test: Induction of apoptosis in human PC9 cells assessed as late apoptotic cells at 2.5 uM after 48 hrs by Annexin V-FITC/propidium iodide staining based flow cytometry (reference value: 1.57%); assay type: functional
PC-9 [7] = test: Induction of apoptosis in human PC9 cells assessed as viable cells at 5 uM after 48 hrs by Annexin V-FITC/propidium iodide staining based flow cytometry (reference value: 95.7%); assay type: functional; conditions: PC-9, 48 h, read-out: Activity
Outline: (§4)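 PC9 cells seeded in 6-well plates (1~2×10^6 cells/mL), incubated overnight, then exposed to 0, 2.5, 5 or 10µM compound for 48h. Harvested cells stained with Annexin-V-FITC/PI for 30 min and analysed by flow cytometry. Three individual experiments; means ± SD.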

PC-9 [8] = test: Induction of apoptosis in human PC9 cells assessed as viable cells at 10 uM after 48 hrs by Annexin V-FITC/propidium iodide staining based flow cytometry (reference value: 95.7%); assay type: functional; conditions: PC-9, 48 h, read-out: Activity; outline: as §4
PC-9 [9] = test: Induction of apoptosis in human PC9 cells assessed as late apoptotic cells at 10 uM after 48 hrs by Annexin V-FITC/propidium iodide staining based flow cytometry (reference value: 1.57%); assay type: functional
NCI-H1975 [10] = test: Induction of apoptosis in human NCI-NCI-H1975 cells assessed as late apoptotic cells at 2.5 uM after 48 hrs by Annexin V-FITC/propidium iodide staining based flow cytometry (reference value: 0.46%); assay type: functional
NCI-H1975 [11] = test: Induction of apoptosis in human NCI-NCI-H1975 cells assessed as viable cells at 5 uM after 48 hrs by Annexin V-FITC/propidium iodide staining based flow cytometry (reference value: 96.1%); assay type: functional; conditions: NCI-H1975, 48 h, read-out: Activity
NCI-H1975 [12] = test: Induction of apoptosis in human NCI-NCI-H1975 cells assessed as necrotic cells at 5 uM after 48 hrs by Annexin V-FITC/propidium iodide staining based flow cytometry (reference value: 0.94%); assay type: functional
NCI-H1975 [13] = test: Induction of apoptosis in human NCI-NCI-H1975 cells assessed as late apoptotic cells at 10 uM after 48 hrs by Annexin V-FITC/propidium iodide staining based flow cytometry (reference value: 0.46%); assay type: functional
DCN1-like protein 1 = DCN1-like protein 1 (Homo sapiens, UniProt Q96GG9)
Sequence of DCN1-like protein 1 (Q96GG9 whole entry, looked up): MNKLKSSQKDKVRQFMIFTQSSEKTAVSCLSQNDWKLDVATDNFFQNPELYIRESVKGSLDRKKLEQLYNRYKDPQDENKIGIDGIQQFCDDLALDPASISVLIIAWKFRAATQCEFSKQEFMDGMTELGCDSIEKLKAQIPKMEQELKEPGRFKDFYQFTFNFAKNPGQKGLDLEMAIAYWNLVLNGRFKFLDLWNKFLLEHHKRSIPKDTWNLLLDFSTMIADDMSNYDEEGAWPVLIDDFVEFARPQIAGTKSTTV

Q: For C#CCSc1nc(Sc2nccs2)c(C#N)c(-c2ccc(C)cc2)n1, which Ki (DCN1-like protein 2) is on record?
A: 66.2 nM

Q: What about the Ki (DCN1-like protein 3) of the same compound?
A: 592 nM

Q: What about the Ki (DCN1-like protein 4) of the same compound?
A: 807 nM

Q: What about the Activity (PC-9 [1]) of the same compound?
A: inactive

Q: What about the Activity (PC-9 [2]) of the same compound?
A: inactive

Q: And the IC50 (MCF7)?
A: 2200 nM

Q: What about the Activity (TE-1) of the same compound?
A: Active

Q: And the Activity (KYSE-140)?
A: Active

Q: What about the Activity (L02) of the same compound?
A: Non-Toxic

Q: What about the Activity (A549 [3]) of the same compound?
A: 1.22%

Q: And the Activity (A549 [4])?
A: 8.75%

Q: And the Activity (A549 [5])?
A: 31.6%

Q: What about the Activity (PC-9 [6]) of the same compound?
A: 10.2%

Q: And the viability at 5 µM (PC-9 [7])?
A: 63.8%

Q: And the viability at 10 µM (PC-9 [8])?
A: 23.4%

Q: And the Activity (PC-9 [9])?
A: 57.2%

Q: And the Activity (NCI-H1975 [10])?
A: 9.13%

Q: And the viability at 5 µM (NCI-H1975 [11])?
A: 37.7%

Q: And the Activity (NCI-H1975 [12])?
A: 4.92%

Q: And the Activity (NCI-H1975 [13])?
A: 46.9%

Q: What about the ΔTm (DCN1-like protein 1) of the same compound?
A: 7 °C
